Test results taken from ChEMBL document CHEMBL4041468, “Effects of Koumine on Adjuvant- and Collagen-Induced Arthritis in Rats” (J Nat Prod, 2016).
Active and inactive are the calls of the source.

Assays:
Format in all cases: functional, organism-based
Rattus norvegicus [1] = test: Antiarthritic activity in Wistar rat type-2 collagen-induced arthritis model assessed as reduction in arthritis index score at 1 mg/kg, ig via gavage administered 10 consecutive days starting from day 20 post type-2 collagen injection
Outline: (§1)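 CIA in male 7-week-old Wistar rats: chicken CII (2 mg/mL in 0.1 M acetic acid) emulsified 1:1 in BCG-containing adjuvant, two intradermal 0.3 mL injections 7 d apart; controls received 0.05 M acetic acid. Gavage from day 20 for 10 d. Scoring, plethysmometry (mean of both hind paws) and von Frey threshold at baseline, pre-dosing and alternate days; n = 10.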

Rattus norvegicus [2] = test: Antiarthritic activity in Wistar rat type-2 collagen-induced arthritis model assessed as reduction in serum IL-1beta level at 1 mg/kg, ig via gavage administered 10 consecutive days starting from day 20 post type-2 collagen injection by ELISA method
Outline: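 After 10 d gavage in Wistar CIA rats, trunk blood taken at sacrifice; serum stored at −70 °C. IL-1β and TNF-α measured by commercial ELISA kits per manufacturer. One-way ANOVA with Student–Newman–Keuls test; n = 10/group.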

Rattus norvegicus [3] = test: Antiarthritic activity in Wistar rat type-2 collagen-induced arthritis model assessed as reduction in serum anti-type-2 collagen IgG level at 1 mg/kg, ig via gavage administered 10 consecutive days starting from day 20 post type-2 collagen injection by ELISA method
Outline: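 Serum from Wistar CIA rats collected after completing 10 d gavage dosing (from day 20 post first CII injection) and assayed for anti-CII IgG using a rat anti-CII antibody ELISA kit. One-way ANOVA with Student–Newman–Keuls test; n = 10/group.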

Rattus norvegicus [4] = test: Antiarthritic activity in Wistar rat type-2 collagen-induced arthritis model assessed as reduction in cartilage space narrowing at 1 mg/kg, ig via gavage administered 10 consecutive days starting from day 20 post type-2 collagen injection by X-ray method
Rattus norvegicus [5] = test: Antiarthritic activity in Wistar rat type-2 collagen-induced arthritis model assessed as reduction in hind paw volume at 1 mg/kg, ig via gavage administered 10 consecutive days starting from day 20 post type-2 collagen injection by plethysmometer; outline: as §1
Rattus norvegicus [6] = test: Antiarthritic activity in Wistar rat type-2 collagen-induced arthritis model assessed as reduction in bone erosion at 1 mg/kg, ig via gavage administered 10 consecutive days starting from day 20 post type-2 collagen injection by X-ray method
Rattus norvegicus [7] = test: Antiarthritic activity in Wistar rat type-2 collagen-induced arthritis model assessed as reduction in bone degradation at 1 mg/kg, ig via gavage administered 10 consecutive days starting from day 20 post type-2 collagen injection by X-ray method
Rattus norvegicus [8] = test: Antiarthritic activity in Wistar rat type-2 collagen-induced arthritis model assessed as reduction in mechanical allodynia at 1 mg/kg, ig via gavage administered 10 consecutive days starting from day 20 post type-2 collagen injection; outline: as §1
Rattus norvegicus [9] = test: (§2) Antiarthritic activity in Lewis rat Freund's adjuvant-induced arthritis model assessed as reduction in mechanical withdrawal threshold at 2.5 mg/kg, ig administered through gavage pretreated for 1 hr followed by adjuvant challenge subsequent treatment for 9 days measured alternate days up to 24 days post dose
Outline: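 Mechanical withdrawal threshold in Lewis AIA rats (right-paw CFA, gavage dosing 1 h pre-induction and daily 9 d), tested 1 h after dosing: 30 min habituation in individual cubicles, von Frey filament applied upward to mid-paw until withdrawal, 55 g cut-off, repeated twice at 10 min intervals; ipsilateral and contralateral paws recorded separately; n = 10.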

Rattus norvegicus [10] = test: as §2, with “hind paw volume” for “mechanical withdrawal threshold”, “dose by plethysmometer” for “dose”
Outline: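 Lewis rat AIA (female, 8 weeks; 0.1 mL CFA intradermally into right hind paw), dosed by gavage 1 h pre-induction then daily for 9 d. Plethysmometer volumes of injected (ipsilateral) and uninjected (contralateral) hind paws recorded separately. Two-way ANOVA with Dunnett's T3 test; n = 10/group.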

Rattus norvegicus [11] = test: Antiarthritic activity in Lewis rat Freund's adjuvant-induced arthritis model assessed as reduction in arthritis index score at 2.5 mg/kg, ig administered through gavage pretreated for 1 hr followed by adjuvant challenge subsequent treatment for 9 days measured alternate days up to 24 days post dose
Outline: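 AIA induced in female 8-week-old Lewis rats by one intradermal 0.1 mL CFA injection (10 mg heat-killed M. tuberculosis per mL paraffin oil) into right hind paw; controls received paraffin oil–water emulsion. Daily intragastric dosing from 1 h before induction through 9 d. Arthritis index scored; Kruskal–Wallis with Dunn's test; n = 10/group.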

Measured: Activity

CN(Cc1cnc2nc(N)nc(N)c2n1)c1ccc(C(=O)N[C@@H](CCC(=O)O)C(=O)O)cc1
not listed: Rattus norvegicus [9] | Rattus norvegicus [10] | Rattus norvegicus [11]
active: all other assays above

COc1ccc2c(c1)c(CC(=O)O)c(C)n2C(=O)c1ccc(Cl)cc1
active: Rattus norvegicus [9] | Rattus norvegicus [10] | Rattus norvegicus [11]
